Compounds with a hit are over-represented: about 2.8% of the library has one in this group of screens.
CAL PDZ FP-1 = untagged CAL PDZ binding inhibitors, primary screen, biochemical, fluorescence polarization, HTS; purified CAL PDZ, TMR-peptide fluorescence polarization, 1 h; inhibition, % at 24.9 µM; hit rate 0.92% among 300,000;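 active means mean inhibition of at least 30% with at least half of replicates also reaching 30%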;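 further: 0% = DMSO neutral control and 100% = excess unlabeled competitor peptide PRC23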
SR-BI DiI-HDL act = activators of SR-BI mediated DiI-HDL uptake, primary screen, ldlA[mSR-BI] CHO cells, DiI fluorescence | hit rate 0.096% among 320,000 | AID 504775, 2011 | activation, % at 12.5 µM | 3 h; 100 = double the neutral-control signal;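 active means mean replicate activation of at least 60% and every replicate at or above 60%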;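 further: 0% = median plate neutral-control signal and 100% = twice that signal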
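Test system: SR-BI-overexpressing, LDLR-lacking CHO cells; Also added: labelled HDL, 10 µg/mL; Measured by: bottom-read cell fluorescence after medium removal, ex 550/em 595 nm; Timing: 3 h uptake period with compound, 37 °C; Buffer or medium: F12, 0.5% BSA, 25 mM HEPES; Doses: single compound concentration, delivered by pin transfer.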
dFosB activator = activators of delta FosB homodimer, primary screen, biochemical, fluorescence polarization, TAMRA-CDK5 oligo, single point. AID 493131, 2011. Protein FosB (Mus musculus), P13346. purified delta FosB; percent of positive-control signal above neutral wells. hit rate 0.99% among 340,000. activation, % at 25 µM;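 active means mean activation above about 17%, with every replicate also reaching it, limit read from the data, passing the limit was not always enough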
Target sequence (P13346 whole entry, looked up): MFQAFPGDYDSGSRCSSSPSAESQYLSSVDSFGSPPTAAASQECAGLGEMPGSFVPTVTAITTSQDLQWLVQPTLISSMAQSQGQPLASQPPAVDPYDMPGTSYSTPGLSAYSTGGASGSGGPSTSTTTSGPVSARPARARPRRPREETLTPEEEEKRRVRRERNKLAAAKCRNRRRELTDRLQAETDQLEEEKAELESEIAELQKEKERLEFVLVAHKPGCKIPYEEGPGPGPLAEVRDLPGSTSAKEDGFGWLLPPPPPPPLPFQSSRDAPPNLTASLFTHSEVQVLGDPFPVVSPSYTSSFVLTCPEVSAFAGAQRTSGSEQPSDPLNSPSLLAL
SR-BI DiI inh = inhibitors of SR-BI mediated HDL lipid uptake, primary screen, ldlA[mSR-BI] cells, fluorescence, single point; ldlA[mSR-BI] CHO cells, DiI-HDL uptake fluorescence, 3 h; hit rate 0.96% among 320,000; Scavenger receptor class B member 1 (Mus musculus), Q61009; inhibition, % at 12.5 µM;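 active means mean replicate inhibition of at least 70% and a set share of replicates each scoring 70 or more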;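 further: 0% = median of neutral control wells and 100% = median of positive control wells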
CAL PDZ FP-2 = CAL PDZ peptide-binding inhibitors, primary screen, biochemical, fluorescence polarization, Cer-tagged CAL PDZ, HTS | purified CAL PDZ, TMR-peptide fluorescence polarization, 1 h | inhibition, % at 20 µM | AID 504414, 2011 | hit rate 0.02% among 330,000 | Golgi-associated PDZ and coiled-coil motif-containing protein (Homo sapiens), Q9HD26;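 active means highest replicate inhibition of at least 40%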;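 further: plate controls were DMSO neutral control wells for no effect and unlabeled competitor peptide control wells for full effect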
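System: purified tagged CAL PDZ domain construct (CerCALP). Schedule: 1 h incubation at room temperature before polarization reading. Medium: 25 mM sodium phosphate pH 7.4, 150 mM NaCl, TCEP, IgG, Thesit. Read-out: percent inhibition from loss of millipolarization. Measured by: FP readout, S and P plane fluorescence. Probe or stimulus: fluorescent TMR peptide probe.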
* = called active by the depositor; · = no result given.

SMILES | CAL PDZ FP-1 | SR-BI DiI-HDL act | dFosB activator | SR-BI DiI inh | CAL PDZ FP-2
CC(C)OP(=O)(OC(C)C)C(O)c1ccc(N(C)C)cc1 (centres undefined) | -2 | 9 | 1 | -9 | -1
CCC(CO)Oc1cc(NC(=O)c2cccc([N+](=O)[O-])c2)c2ncn(C(C)C)c2c1 (centres undefined) | -1 | -75 | 4 | 75* | 1
O=C(c1ccsc1)N1CCCC(N2CCN(c3ccccc3F)CC2)C1 (centres undefined) | -8 | 24 | -6 | -24 | -1
CCOc1nc(NCCO)nc(Nc2ccc([N+](=O)[O-])cc2)n1 | -3 | -15 | -1 | 15 | -1
Cc1nn(CC(=O)Nc2ccc3c(c2)nc(CCN2CCCCC2)n3C)c(=O)c2ccccc12 | · | 22 | 4 | -22 | -2
CC(=O)Cn1c(=O)oc2ccccc21 | · | 113* | 1 | -114 | 0
Cc1ccc(CNS(=O)(=O)c2ccc3c(c2)CCN3C(=O)CCCC(=O)O)cc1 | 34* | 2 | -4 | -2 | 7
Cc1cc(C)nc(NCC(O)COc2ccccc2C)n1 (centres undefined) | -1 | -8 | -4 | 8 | 0
c1ccc(-c2noc(C3CCCCC3)n2)nc1 | -10 | 23 | -3 | -23 | -1
COCC(=O)Nc1nc2n(n1)C(c1ccc(Cl)cc1)CC(c1ccc(OC)cc1)N2 (centres undefined) | -1 | -74 | -16 | 74* | -2
CC(=O)c1c(C)[nH]c(C(=O)Nc2ccc(Cl)c(S(=O)(=O)N(C)C)c2)c1C | -6 | -82 | -33 | 82* | -8
CC1CCc2c(sc3nc(CSc4ncn[nH]4)[nH]c(=O)c23)C1 (centres undefined) | -2 | 3 | -12 | -3 | -2
O=C(CN(c1cccc(Br)c1)S(=O)(=O)c1ccccc1)N/N=C/c1cc([N+](=O)[O-])ccc1O | · | -124 | -6 | 124* | 0
O=C(NNC(=S)Nc1cccc(C(F)(F)F)c1)c1cccc(Cl)c1 | -3 | -24 | 9 | 24 | 0
O=C(N/N=C/c1ccccc1O)C(=O)Nc1ccccn1 | -5 | -88 | -3 | 88* | 0
N#Cc1c(/N=C/c2ccccc2)oc(-c2ccccc2)c1-c1ccccc1 | -1 | -7 | -5 | 7 | -4
S=C(NCc1ccccc1)N1CCN(c2ccccc2)CC1 | -5 | 78* | -2 | -78 | -1
COc1ccc(-c2cc(C(=O)NCCc3ccc(S(N)(=O)=O)cc3)c3ccccc3n2)cc1 | 1 | -56 | -4 | 56 | -1
COc1ccc(-c2cc(C(=O)Nc3sc4c(c3C#N)CCCC4)c3ccccc3n2)cc1OC | -1 | -85 | 12 | 85* | -1
O=C(N/C=C/n1cnc2cc(C(F)(F)F)ccc21)c1ccccc1F | 3 | -6 | 7 | 6 | -3
O=C(Nc1ccccc1)c1ccc(Nc2c([N+](=O)[O-])cc([N+](=O)[O-])c3ccccc23)cc1 | -7 | -88 | 1 | 88* | 0
COc1ccc(CC(=O)Nc2c(C(=O)N3CCN(c4ncccn4)CC3)oc3ccccc23)cc1 | 43* | -1 | -5 | 1 | -2
CN(C)c1ccc(-c2cc(O)c3ncccc3c2)cc1 | -2 | -7 | -1 | 7 | 0
Cc1cccc(-n2nnnc2SCC(=O)c2cc(C)n(CC3CCCO3)c2C)c1 (centres undefined) | -2 | -16 | -5 | 16 | 0
O=C(COC(=O)c1ccc(O)cc1)Nc1ccc2c(c1)OCCO2 | -3 | 9 | -5 | -9 | -2
SMILES | CAL PDZ FP-1 | SR-BI DiI-HDL act | dFosB activator | SR-BI DiI inh | CAL PDZ FP-2
NC(=O)Cn1c(O)c(N=NC(=O)CNC(=O)/C=C/c2ccccc2)c2ccccc21 | 3 | 24 | 18* | -24 | -2
CCC(=O)Nc1ccc(S(=O)(=O)Nc2nccs2)cc1 | · | 17 | -2 | -17 | 1
CCOc1ccc(NC(=O)Nc2cc(OCC(F)(F)F)cc(OCC(F)(F)F)c2)cc1 | -1 | -75 | -6 | 75* | -2
CCC(CC)C(=O)Nc1cccc(C(=O)Nc2ccc(S(N)(=O)=O)cc2)c1 | 8 | -39 | 1 | 39 | -3
COc1ccc(CCN2CC(C(=O)OCC(=O)Nc3c(C)nn(-c4ccccc4)c3C)CC2=O)cc1OC (centres undefined) | -2 | -16 | -10 | 16 | -1
CC(=O)Nc1ccc(S(=O)(=O)N[C@@H](C)C(=O)OCC(=O)Nc2ccc3c(c2)OCCO3)cc1 | · | 13 | -6 | -13 | 0
COc1ccc(/C=N/n2c(COc3ccccc3)n[nH]c2=S)cc1OC | -1 | 7 | -10 | -7 | 0
Cc1cccc(C(=O)NNC(=O)c2ccc(-c3ccccc3)cc2)c1 | -3 | -80 | 0 | 80* | 0
COc1ccc(-c2nn(-c3ccccc3)cc2/C=N/N=C(N)N)cc1OC | -16 | -32 | 68* | 32 | -9
COc1ccccc1/C=C/C(=O)Nc1cccc(S(=O)(=O)NC2=NCCCCC2)c1 | -6 | -72 | -25 | 72* | ·
Cc1ccc(-c2cc(C(=O)Nc3ccncc3)c3ccccc3n2)cc1 | 32* | -50 | -11 | 50 | -4
COc1ccc(/C(C)=N/N2C(=O)c3ccccc3NC2c2ccc(O)c(OC)c2)cc1 (centres undefined) | 0 | -4 | 3 | 4 | -5
COc1ccc(N(CC(=O)N2CCCCCC2)S(=O)(=O)c2ccc(OC)c(OC)c2)cc1 | 51* | -9 | -16 | 9 | -1
COCCCNC(=O)c1c(NC(=O)C2COc3ccccc3O2)sc2c1CCCC2 (centres undefined) | 2 | -76 | -8 | 76* | -1
C/C(=N\NC(=O)c1cccc(N/N=C(\C)c2cc(O)ccc2O)c1)c1cc(O)ccc1O | 0 | -85 | -12 | 85* | -2
Nc1c(N(CCC2=CCCCC2)C(=O)COc2ccc(F)cc2)c(=O)[nH]c(=O)n1Cc1ccccc1 | 12 | -14 | 2 | 14 | -2
CCCCC(=O)Nc1nc(C)c(-c2csc(Nc3ccccc3OC)n2)s1 | 0 | -60 | -15 | 60 | 0
CC(=O)N1c2ccc(S(=O)(=O)N3CCCC3C(=O)NCc3ccccc3Cl)cc2CC1C (centres undefined) | · | -12 | -16 | 12 | 0
O=c1c2c([nH]n1-c1ccccc1)CCSC2 | -4 | 11 | -8 | -11 | ·
Fc1ccc(Cn2cc(C(=S)N3CCOCC3)c3ccccc32)cc1 | 52* | -6 | -7 | 6 | 15
O=C(COc1ncnc2sccc12)Nc1ccc2c(c1)OCCO2 | 44* | -4 | -6 | 4 | -1
O=C(NCC(F)(F)F)c1ccc(S(=O)(=O)Nc2ccccc2N2CCCC2)cc1 | 4 | -19 | 53* | 19 | 1

Source: PubChem BioAssay
